Assay results published in ChEMBL document CHEMBL5385966, “Synthesis and biological evaluation of new naphthalimide-thiourea derivatives as potent antimicrobial agents active against multidrug-resistant Staphylococcus aureus and Mycobacterium tuberculosis” (RSC Med Chem, 2024).
In brackets after ≈: the same amount, converted by molar mass. Activity calls are given as the source filed them. The calls are words filed in the database; no cut-off is given here.

What was measured:
[1] = system: Staphylococcus aureus; experiment: Antibacterial activity against Staphylococcus aureus ATCC 29213 assessed as bacterial growth inhibition incubated for 16 to 18 hrs by CLSI based antibiotic susceptibility testing method; assay type: functional; conditions: time 16-18 hrs
Method in brief: (§1)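 Broth microdilution in cation-adjusted Mueller-Hinton broth. Compounds were tested at […], with levofloxacin as reference and medium-only controls. Plates were incubated at 37 °C for 16-18 h. MIC was the lowest concentration with no visible growth; three independent determinations, each in duplicate.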

[2] = system: Staphylococcus aureus; experiment: Bactericidal activity against Staphylococcus aureus ATCC 29213 assessed as reduction in remnant bacterial cells measured for 24 hrs by time-kill assay; assay type: functional, organism-based
Method in brief: (§2)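 Time-kill assay: S. aureus ATCC 29213 at ~10⁶ cfu/mL in MHB, exposed to 1X and 10X MIC at 37 °C, in triplicate. Samples taken at 0, 1, 6 and 24 h were serially diluted in PBS and plated on TSA for 18-20 h at 37 °C. Surviving cfu/mL were counted against untreated controls.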

[3] = system: Staphylococcus aureus; experiment: Antibacterial activity against methicillin/ceftriaxone/meropenem-resistant Staphylococcus aureus NRS10198 clinical isolate assessed as bacterial growth inhibition incubated for 16 to 18 hrs by CLSI based antibiotic susceptibility testing method; assay type: functional; conditions: time 16-18 hrs; method in brief: as §1
[4] = system: Staphylococcus aureus; experiment: Antibacterial activity against methicillin/ceftriaxone/meropenem/vancomycin/teicoplanin-resistant Staphylococcus aureus VRS4 clinical isolate assessed as bacterial growth inhibition incubated for 16 to 18 hrs by CLSI based antibiotic susceptibility testing method; assay type: functional; conditions: time 16-18 hrs; method in brief: as §1
[5] = Cytotoxicity against African green monkey Vero cells by MTT assay; assay type: toxicity, cell-based; conditions: chlorocebus sabaeus
Method in brief: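 Vero cells were seeded at ~10³ per well at 37 °C, 5% CO2. After 24 h, compounds were added at 5-100 mg/L for 72 h. […] was added for 4 h, formazan was dissolved in DMSO and read at 540 nm. CC50 was taken as the lowest concentration reducing viability by 50%; doxorubicin was the positive control; triplicate.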

[6] = system: Mycolicibacterium fortuitum; experiment: Antimycobacterial activity against Mycobacterium fortuitum ATCC 6841 assessed as bacterial growth inhibition incubated for 72 hrs by resazurin dye based broth microdilution method; assay type: functional, organism-based
Method in brief: (§3)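 Broth microdilution in Middlebrook 7H9 with 10% ADC-Tween-80 (0.2% glycerol, 0.05% Tween-80), inoculum ~10⁶ cfu/mL. Compounds came from 10 mg/mL DMSO stocks and were tested as two-fold serial dilutions at 37 °C, 7 days for M. tuberculosis H37Rv and 72 h for NTM. Growth was read visually with PrestoBlue resazurin dye; MIC was the lowest concentration preventing growth. Triplicate determinations, each in duplicate.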

[7] = system: Mycobacteroides chelonae; experiment: Antimycobacterial activity against Mycobacteroides chelonae ATCC 35752 assessed as bacterial growth inhibition incubated for 72 hrs by resazurin dye based broth microdilution method; assay type: functional, organism-based; method in brief: as §3
[8] = system: Mycobacteroides abscessus; experiment: Antimycobacterial activity against Mycobacterium abscessus ATCC 19977 assessed as bacterial growth inhibition incubated for 72 hrs by resazurin dye based broth microdilution method; assay type: functional, organism-based; method in brief: as §3
[9] = system: Staphylococcus aureus; experiment: Antibacterial activity against methicillin/ceftriaxone/meropenem-resistant Staphylococcus aureus NRS10129 clinical isolate assessed as bacterial growth inhibition incubated for 16 to 18 hrs by CLSI based antibiotic susceptibility testing method; assay type: functional; conditions: time 16-18 hrs; method in brief: as §1
[10] = Selectivity index, ratio of CC50 for African green monkey Vero cells to MIC for Staphylococcus aureus ATCC 29213; assay type: toxicity, cell-based; conditions: read-out: Selectivity Index
[11] = system: Staphylococcus aureus; experiment: Antibacterial activity against methicillin/ceftriaxone/meropenem-resistant Staphylococcus aureus NRS10186 clinical isolate assessed as bacterial growth inhibition incubated for 16 to 18 hrs by CLSI based antibiotic susceptibility testing method; assay type: functional; conditions: time 16-18 hrs; method in brief: as §1
[12] = system: Staphylococcus aureus; experiment: Antibacterial activity against methicillin-sensitive Staphylococcus aureus ATCC 29213 clinical isolate assessed as bacterial growth inhibition incubated for 16 to 18 hrs by CLSI based antibiotic susceptibility testing method; assay type: functional; conditions: time 16-18 hrs; method in brief: as §1
[13] = system: Mycobacterium tuberculosis; experiment: Antimycobacterial activity against Mycobacterium tuberculosis H37Rv ATCC 27294 assessed as bacterial growth inhibition incubated for 7 days by resazurin dye based broth microdilution method; assay type: functional; conditions: H37Rv ATCC 27294, 168 h, time 7 day; method in brief: as §3
[14] = system: Staphylococcus aureus; experiment: Antibacterial activity against methicillin/ceftriaxone/meropenem/gentamycin/linezolid-resistant Staphylococcus aureus NRS10100 clinical isolate assessed as bacterial growth inhibition incubated for 16 to 18 hrs by CLSI based antibiotic susceptibility testing method; assay type: functional; conditions: time 16-18 hrs; method in brief: as §1
[15] = system: Staphylococcus aureus; experiment: Antibacterial activity against methicillin/ceftriaxone/meropenem/gentamycin/linezolid-resistant Staphylococcus aureus NRS10119 clinical isolate assessed as bacterial growth inhibition incubated for 16 to 18 hrs by CLSI based antibiotic susceptibility testing method; assay type: functional; conditions: time 16-18 hrs; method in brief: as §1
[16] = system: Staphylococcus aureus; experiment: Bactericidal activity against Staphylococcus aureus ATCC 29213 assessed as reduction in remnant bacterial cells at 10 times MIC measured for 24 hrs by time-kill assay; assay type: functional; method in brief: as §2
[17] = system: Acinetobacter baumannii; experiment: Antibacterial activity against Acinetobacter baumannii BAA 1605 assessed as bacterial growth inhibition incubated for 16 to 18 hrs by CLSI based antibiotic susceptibility testing method; assay type: functional, organism-based; conditions: time 16-18 hrs; method in brief: as §1
[18] = system: Pseudomonas aeruginosa; experiment: Antibacterial activity against Pseudomonas aeruginosa ATCC 27853 assessed as bacterial growth inhibition incubated for 16 to 18 hrs by CLSI based antibiotic susceptibility testing method; assay type: functional, organism-based; conditions: time 16-18 hrs; method in brief: as §1
[19] = system: Staphylococcus aureus; experiment: Antibacterial activity against methicillin/ceftriaxone/meropenem/vancomycin/teicoplanin-resistant Staphylococcus aureus VRS12 clinical isolate assessed as bacterial growth inhibition incubated for 16 to 18 hrs by CLSI based antibiotic susceptibility testing method; assay type: functional; conditions: time 16-18 hrs; method in brief: as §1
[20] = system: Staphylococcus aureus; experiment: Antibacterial activity against methicillin/ceftriaxone/meropenem-resistant Staphylococcus aureus NRS10192 clinical isolate assessed as bacterial growth inhibition incubated for 16 to 18 hrs by CLSI based antibiotic susceptibility testing method; assay type: functional; conditions: time 16-18 hrs; method in brief: as §1
[21] = system: Escherichia coli; experiment: Antibacterial activity against Escherichia coli ATCC 25922 assessed as bacterial growth inhibition incubated for 16 to 18 hrs by CLSI based antibiotic susceptibility testing method; assay type: functional, organism-based; conditions: time 16-18 hrs; method in brief: as §1
[22] = system: Staphylococcus aureus; experiment: Antibacterial activity against methicillin/ceftriaxone-resistant Staphylococcus aureus NRS10194 clinical isolate assessed as bacterial growth inhibition incubated for 16 to 18 hrs by CLSI based antibiotic susceptibility testing method; assay type: functional; conditions: time 16-18 hrs; method in brief: as §1
[23] = system: Staphylococcus aureus; experiment: Antibacterial activity against methicillin/ceftriaxone/meropenem/gentamycin/vancomycin/teicoplanin-resistant Staphylococcus aureus VRS1 clinical isolate assessed as bacterial growth inhibition incubated for 16 to 18 hrs by CLSI based antibiotic susceptibility testing method; assay type: functional; conditions: time 16-18 hrs; method in brief: as §1
[24] = system: Klebsiella pneumoniae; experiment: Antibacterial activity against Klebsiella pneumoniae BAA 1705 assessed as bacterial growth inhibition incubated for 16 to 18 hrs by CLSI based antibiotic susceptibility testing method; assay type: functional, organism-based; conditions: time 16-18 hrs; method in brief: as §1
[25] = system: Staphylococcus aureus; experiment: Antibacterial activity against methicillin/ceftriaxone/meropenem-resistant Staphylococcus aureus NRS10191 clinical isolate assessed as bacterial growth inhibition incubated for 16 to 18 hrs by CLSI based antibiotic susceptibility testing method; assay type: functional; conditions: time 16-18 hrs; method in brief: as §1
[26] = system: Staphylococcus aureus; experiment: Antibacterial activity against methicillin/ceftriaxone/meropenem-resistant Staphylococcus aureus NRS10193 clinical isolate assessed as bacterial growth inhibition incubated for 16 to 18 hrs by CLSI based antibiotic susceptibility testing method; assay type: functional; conditions: time 16-18 hrs; method in brief: as §1
[27] = system: Staphylococcus aureus; experiment: Antimicrobial activity against methicillin-resistant Staphylococcus aureus assessed as microbial growth inhibition by NCCLS based assay; assay type: functional
[28] = system: Staphylococcus aureus; experiment: Antimicrobial activity against methicillin-resistant Staphylococcus aureus Newman assessed as microbial growth inhibition; assay type: functional

In the case of `O=C1c2cccc3cccc(c23)C(=O)N1CCN1CCN(C(=S)NC2CCCCC2)CC1`, the MIC [1] is reported as 0.125 µg/mL (≈ 0.277 µM), the Activity [2] is reported as “Dose-Dependent Effect” and the MIC [3] is reported as 0.25 µg/mL (≈ 0.555 µM). For the same molecule, the MIC [4] was 0.25 µg/mL (≈ 0.555 µM), the CC50 [5] was > 20 µg/mL and the “growth inhibition (GI)” value [6] was “inactive”. The “growth inhibition (GI)” value [7] was “inactive”, the “growth inhibition (GI)” value [8] was “inactive” and the MIC [9] was 0.25 µg/mL (≈ 0.555 µM). For the same molecule, the selectivity ratio [10] was > 160, the MIC [11] was 0.25 µg/mL (≈ 0.555 µM) and the MIC [12] was 0.25 µg/mL (≈ 0.555 µM). It also gave an MIC [13] of 4 µg/mL (≈ 8.88 µM), an MIC [14] of 0.25 µg/mL (≈ 0.555 µM) and an MIC [15] of 0.25 µg/mL (≈ 0.555 µM). The Activity [16] was ~5 log10CFU/ml, the “growth inhibition (GI)” value [17] was “inactive” and the “growth inhibition (GI)” value [18] was “inactive”. For the same molecule, the MIC [19] was 0.5 µg/mL (≈ 1.11 µM), the MIC [20] was 0.25 µg/mL (≈ 0.555 µM) and the “growth inhibition (GI)” value [21] was “inactive”. The MIC [22] was 0.25 µg/mL (≈ 0.555 µM), the MIC [23] was 0.25 µg/mL (≈ 0.555 µM) and the “growth inhibition (GI)” value [24] was “inactive”. It also gave an MIC [25] of 0.25 µg/mL (≈ 0.555 µM) and an MIC [26] of 0.25 µg/mL (≈ 0.555 µM).

In the case of `O=C1c2cccc3cccc(c23)C(=O)N1CCN1CCN(C(=S)NC2CCCC2)CC1`, the MIC [1] is reported as 0.125 µg/mL (≈ 0.286 µM), the Activity [2] is reported as “Dose-Dependent Effect” and the MIC [3] is reported as 0.125 µg/mL (≈ 0.286 µM). The MIC [4] was 0.125 µg/mL (≈ 0.286 µM), the CC50 [5] was > 20 µg/mL and the “growth inhibition (GI)” value [6] was “inactive”. For the same molecule, the “growth inhibition (GI)” value [7] was “inactive”, the “growth inhibition (GI)” value [8] was “inactive” and the MIC [9] was 0.25 µg/mL (≈ 0.573 µM). For the same molecule, the selectivity ratio [10] was > 160, the MIC [11] was 0.25 µg/mL (≈ 0.573 µM) and the MIC [12] was 0.125 µg/mL (≈ 0.286 µM). The MIC [13] was 2 µg/mL (≈ 4.58 µM), the MIC [14] was 0.25 µg/mL (≈ 0.573 µM) and the MIC [15] was 0.125 µg/mL (≈ 0.286 µM). The Activity [16] was ~5 log10CFU/ml, the “growth inhibition (GI)” value [17] was “inactive” and the “growth inhibition (GI)” value [18] was “inactive”. The MIC [19] was 0.25 µg/mL (≈ 0.573 µM), the MIC [20] was 0.125 µg/mL (≈ 0.286 µM) and the “growth inhibition (GI)” value [21] was “inactive”. For the same molecule, the MIC [22] was 0.125 µg/mL (≈ 0.286 µM), the MIC [23] was 0.125 µg/mL (≈ 0.286 µM) and the “growth inhibition (GI)” value [24] was “inactive”. It also gave an MIC [25] of 0.125 µg/mL (≈ 0.286 µM) and an MIC [26] of 0.125 µg/mL (≈ 0.286 µM).

In the case of `CCNc1ccc2c3c(cccc13)C(=O)N(CC(O)Cn1c([N+](=O)[O-])cnc1C)C2=O` (stereo not given), the MIC [27] is reported as 40 µM (≈ 16.9 µg/mL).

`S=C(Nc1ccc(Cl)cc1)n1ccc(OCc2ccccc2)n1` gave an MIC [28] of 0.15 µM (≈ 0.0516 µg/mL).

For `O=C(CN1C(=O)c2cccc3cccc(c23)C1=O)N1CCC(NC(=S)NC2CCCC2)CC1`, the MIC [1] was 0.031 µg/mL (≈ 0.0667 µM), the Activity [2] was “Dose-Dependent Effect” and the MIC [3] was 0.06 µg/mL (≈ 0.129 µM). The MIC [4] was 0.06 µg/mL (≈ 0.129 µM), the CC50 [5] was > 100 µg/mL and the “growth inhibition (GI)” value [6] was “inactive”. For the same molecule, the “growth inhibition (GI)” value [7] was “inactive”, the “growth inhibition (GI)” value [8] was “inactive” and the MIC [9] was 0.06 µg/mL (≈ 0.129 µM). The selectivity ratio [10] was > 3200, the MIC [11] was 0.06 µg/mL (≈ 0.129 µM) and the MIC [12] was 0.06 µg/mL (≈ 0.129 µM). For the same molecule, the MIC [13] was > 64 µg/mL, the MIC [14] was 0.06 µg/mL (≈ 0.129 µM) and the MIC [15] was 0.06 µg/mL (≈ 0.129 µM). The Activity [16] was ~5 log10CFU/ml, the “growth inhibition (GI)” value [17] was “inactive” and the “growth inhibition (GI)” value [18] was “inactive”. The MIC [19] was 0.06 µg/mL (≈ 0.129 µM), the MIC [20] was 0.06 µg/mL (≈ 0.129 µM) and the “growth inhibition (GI)” value [21] was “inactive”. For the same molecule, the MIC [22] was 0.06 µg/mL (≈ 0.129 µM), the MIC [23] was 0.06 µg/mL (≈ 0.129 µM) and the “growth inhibition (GI)” value [24] was “inactive”. For the same molecule, the MIC [25] was 0.06 µg/mL (≈ 0.129 µM) and the MIC [26] was 0.06 µg/mL (≈ 0.129 µM).
